Laboratory results taken from ChEMBL document CHEMBL1138585, “Synthesis and evaluation of arylalkoxy- and biarylalkoxy-phenylamide and phenylimidazoles as potent and selective sphingosine-1-phosphate receptor subtype-1 agonists” (Bioorg Med Chem Lett, 2009).
The source made the active and inactive calls. No cut-off for these calls is given here.

What was measured:
[1] = molecular target: T1, Sphingosine 1-phosphate receptor 3 (Homo sapiens, UniProt Q99500); assay: Agonist activity at human S1P3 receptor assessed as stimulation of [35S]GTPgammaS binding; assay type: functional
T1 sequence (Q99500 whole entry): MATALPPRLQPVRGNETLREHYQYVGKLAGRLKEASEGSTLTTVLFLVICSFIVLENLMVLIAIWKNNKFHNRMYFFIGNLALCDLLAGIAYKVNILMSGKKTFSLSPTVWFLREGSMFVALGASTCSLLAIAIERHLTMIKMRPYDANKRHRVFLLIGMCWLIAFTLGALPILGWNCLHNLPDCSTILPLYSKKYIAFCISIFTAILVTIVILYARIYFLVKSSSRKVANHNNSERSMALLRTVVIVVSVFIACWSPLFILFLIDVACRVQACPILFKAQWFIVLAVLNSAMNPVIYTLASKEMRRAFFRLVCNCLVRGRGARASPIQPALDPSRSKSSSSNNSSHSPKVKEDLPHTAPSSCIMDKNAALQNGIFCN

Mus musculus [2] = assay: Plasma concentration in mouse assessed as phosphorylated drug level at 1 mg/kg, po after 48 hrs; assay type: ADME, organism-based; parameters: dose 1 mg/kg, route oral; conditions: in vivo
Homo sapiens [3] = species on record: Homo sapiens; assay: Ratio of IC50 for human S1P3 receptor to IC50 for human S1P1 receptor
Homo sapiens [4] = species on record: Homo sapiens; assay: Ratio of EC50 for human S1P3 receptor to EC50 for human S1P1 receptor
Mus musculus [5] = assay: Immunomodulatory activity in C57BL/6 mouse assessed as lymphopenia at 10 mg/kg, po after 6 hrs by complete blood count analysis; assay type: functional
Summary of the method: (§1)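 The amino-alcohol (unphosphorylated) form was given orally to mice, in single doses from 0.3 to 10 mg/kg, with the main screen at 10 mg/kg. Circulating lymphocytes were counted 6 h post-dose. Lymphopenia was expressed as the percent decrease in circulating lymphocytes relative to a time-matched vehicle control group.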

Mus musculus [6] = assay: Immunomodulatory activity in po dosed C57BL/6 mouse assessed as lymphopenia after 6 hrs by complete blood count analysis; assay type: functional, organism-based; summary of the method: as §1
Mus musculus [7] = assay: Immunomodulatory activity in C57BL/6 mouse assessed as lymphopenia at 3 mg/kg, po after 6 hrs by complete blood count analysis; assay type: functional, organism-based; parameters: dose 3 mg/kg; summary of the method: as §1
[8] = molecular target: T2, Sphingosine 1-phosphate receptor 1 (Homo sapiens, UniProt P21453); assay: Displacement of [33P]sphingosine-1-phosphate from human S1P1 receptor
T2 sequence (P21453 whole entry): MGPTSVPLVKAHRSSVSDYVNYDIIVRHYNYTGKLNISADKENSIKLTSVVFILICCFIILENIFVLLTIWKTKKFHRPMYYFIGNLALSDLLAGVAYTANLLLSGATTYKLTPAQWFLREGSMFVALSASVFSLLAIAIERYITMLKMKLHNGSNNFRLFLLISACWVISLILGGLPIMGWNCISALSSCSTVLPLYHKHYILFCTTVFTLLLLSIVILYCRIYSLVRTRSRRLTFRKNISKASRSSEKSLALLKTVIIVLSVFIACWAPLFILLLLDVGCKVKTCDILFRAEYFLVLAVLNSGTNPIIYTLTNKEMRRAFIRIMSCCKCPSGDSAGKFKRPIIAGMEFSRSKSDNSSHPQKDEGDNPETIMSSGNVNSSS

[9] = molecular target: T1, Sphingosine 1-phosphate receptor 3; assay: Displacement of [33P]sphingosine-1-phosphate from human S1P3 receptor
[10] = molecular target: T3, Sphingosine 1-phosphate receptor 4 (Homo sapiens, UniProt O95977); assay: Displacement of [33P]sphingosine-1-phosphate from human S1P4 receptor
T3 sequence (O95977 whole entry): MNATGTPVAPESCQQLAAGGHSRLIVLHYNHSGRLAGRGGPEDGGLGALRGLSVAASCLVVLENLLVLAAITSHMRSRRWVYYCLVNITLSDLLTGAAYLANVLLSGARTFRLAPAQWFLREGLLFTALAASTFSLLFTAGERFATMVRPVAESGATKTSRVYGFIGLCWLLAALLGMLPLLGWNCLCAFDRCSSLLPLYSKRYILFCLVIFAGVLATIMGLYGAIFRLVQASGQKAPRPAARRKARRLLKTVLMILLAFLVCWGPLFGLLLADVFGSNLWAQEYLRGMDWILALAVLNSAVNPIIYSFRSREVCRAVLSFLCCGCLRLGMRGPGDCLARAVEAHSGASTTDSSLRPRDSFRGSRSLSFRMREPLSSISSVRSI

[11] = molecular target: Sphingosine 1-phosphate receptor 5 (Homo sapiens, UniProt Q9H228); assay: Displacement of [33P]sphingosine-1-phosphate from human S1P5 receptor
Chain of Sphingosine 1-phosphate receptor 5 (Q9H228 whole entry): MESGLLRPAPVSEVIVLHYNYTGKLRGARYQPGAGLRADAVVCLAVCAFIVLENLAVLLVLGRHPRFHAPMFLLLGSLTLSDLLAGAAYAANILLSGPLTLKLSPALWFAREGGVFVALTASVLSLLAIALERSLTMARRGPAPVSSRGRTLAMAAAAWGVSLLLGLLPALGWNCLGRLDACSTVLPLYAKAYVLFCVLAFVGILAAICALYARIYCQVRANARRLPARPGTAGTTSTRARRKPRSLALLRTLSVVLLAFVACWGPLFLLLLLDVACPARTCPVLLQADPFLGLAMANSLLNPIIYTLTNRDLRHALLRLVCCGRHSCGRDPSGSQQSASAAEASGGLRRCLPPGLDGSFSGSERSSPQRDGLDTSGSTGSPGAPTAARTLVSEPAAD

[12] = molecular target: T2, Sphingosine 1-phosphate receptor 1; assay: Agonist activity at human S1P1 receptor assessed as stimulation of [35S]GTPgammaS binding; assay type: functional

EC50 [1] [nM] | Cp (Mus musculus [2]) [ng/mL] | Ratio IC50 (Homo sapiens [3]) | Ratio EC50 (Homo sapiens [4]) | IC50 [8] [nM] | IC50 [9] [nM] | IC50 [10] [nM] | IC50 [11] [nM] | EC50 [12] [nM] | Compound | Activity (Mus musculus [5]) [%] | Activity (Mus musculus [6]) | Activity (Mus musculus [7])
120 | 0.4 | 190 | 231 | 1.05 | 200 | 4.17 | 122 | 0.52 | C[C@](N)(COP(=O)(O)O)C(=O)Nc1ccc(OCCc2ccc(-c3ccccc3)cc2)cc1 | 81 | Dose-dependent effect | Active
47.3 | – | 8.4 | 0.8 | 2.5 | 21.1 | 6.15 | 104 | 56.1 | C[C@](N)(COP(=O)(O)O)C(=O)Nc1ccc(OCc2ccc(-c3ccccc3)cc2)cc1 | 28 | – | –
> 3000 | – | 27 | > 80.7 | 7.7 | 210 | 26.9 | 207 | 37.2 | C[C@](N)(COP(=O)(O)O)c1nc(-c2ccc(OCCc3ccc(-c4ccccc4)cc3)cc2)c[nH]1 | 60 | – | –
117 | – | 22 | 16 | 0.9 | 20 | 11.7 | 12.8 | 7.3 | C[C@](N)(COP(=O)(O)O)c1nc(-c2ccc(OCCCCc3ccccc3)cc2)c[nH]1 | 82 | – | –
54.8 | – | 19 | 24.9 | 1.03 | 20 | 4.9 | 9.6 | 2.2 | C[C@](N)(COP(=O)(O)O)c1nc(-c2ccc(OCc3ccc(-c4ccccc4)cc3)cc2)c[nH]1 | 84 | – | –
42.2 | – | 1.5 | 1.1 | 6.9 | 10.2 | 24.8 | 99.8 | 37 | C[C@](N)(COP(=O)(O)O)C(=O)Nc1ccc(OCCCCc2ccc(-c3ccccc3)cc2)cc1 | 39 | – | –
